In the EternaBench riboswitch data:

What was measured:
MS2 coat protein [1] = test: apparent Kd, MS2 coat protein; higher = weaker binding; RNA-MaP array; theophylline 2 mM where present
In short: (§1)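 The apparent Kd is the median of filtered binding-curve fits, one per cluster, to green signal normalised to red-channel RNA signal and control-cluster median Fmax. The clusters were on Illumina sequencing chips, and stalled E. coli RNA polymerase had transcribed the designs on them. Titration used SNAP-549-labelled MS2 coat protein from 0.7 or 1.5 nM, doubling to 3 µM, without and then with constant ligand, in 100 mM Tris-HCl pH 7.5, 80 mM KCl, 4 mM MgCl2, BSA, DTT, yeast tRNA and Tween-20.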

MS2 coat protein [2] = test: apparent Kd, MS2 coat protein; higher = weaker binding; RNA-MaP array; tryptophan 2.4 mM where present
In short: as §1

[3] = ligand present: theophylline, designed as: OFF switch for theophylline
[4] = designed as: ON switch for theophylline, no ligand
[5] = ligand present: theophylline, designed as: ON switch for theophylline
[6] = designed as: OFF switch for theophylline, no ligand
[7] = designed as: OFF switch for tryptophan, no ligand
[8] = ligand present: tryptophan, designed as: OFF switch for tryptophan
[9] = designed as: ON switch for tryptophan, no ligand
[10] = ligand present: tryptophan, designed as: ON switch for tryptophan

| Sequence | apparent Kd (MS2 coat protein [1]; [3]) [nM] | apparent Kd (MS2 coat protein [1]; [4]) [nM] | apparent Kd (MS2 coat protein [1]; [5]) [nM] | apparent Kd (MS2 coat protein [1]; [6]) [nM] | further results |
| --- | --- | --- | --- | --- | --- |
| GGCCGAUGGUGCGAUACCAGCUUGAGUGUACUGGCCAGGUACAUGAGGAUCACCCAUGUAAGCCCUUGGCAGCGCGUCAGAGGCC | 35.8 | – | – | – | – |
| UGAUCCUACAGAGAUACCAGUGCCACUAAAUAACUAAACACAUGAGGAUCACCCAUGUAACACCCUUGGCAGCUCAACUAAAGGG | – | 27.4 | 19.2 | – | – |
| AGUAAUCUAUCAGAUACCAGACCCUCUUUAACAUGAGGAUCACCCAUGUCUAUGUUCUACGUCCCUUGGCAGCUGUAAAUGAUAA | – | 45.9 | 20.9 | – | – |
| CGUGGUGGGACGGAUACCAGCCACCGCGGCAACGCAACAUGAGGAUCACCCAUGUUGGGUGGCCCUUGGCAGCUGUCCUGCGGCG | – | 11.5 | 13.4 | – | – |
| AACAUGGGAUUAAAAUAAAUAAUAACUGAUACCAGACUAUAUAAUGUCCCUUGGCAGCAGAUACAUGAGGAUCACCCAUGUAUUA | 23.8 | – | – | 12.9 | – |
| AUAAGUAAUGUCUCGUGUAUUAUUACAGAUACCAGACUAUCCUAUGUCCCUUGGCAGCUGGAUUACAUGAGGAUCACCCAUGUGG | 35 | – | – | 43.6 | – |
| AUAAAUAUAACCGAUACCAGCCUUAUACAUGAGGAUCACCCAUGUUAUGCUUCCUUUCUUGGCCCUUGGCAGCGGAAAUGGGUAA | – | 57.9 | 26.4 | – | – |
| GAGCUGAUGUAGGGCGGAUAUCCGUGAGAUACCAGUACAGAAAUGUACCCUUGGCAGCUCUUCCUUACAUGAGGAUCACCCAUGU | 36.1 | – | – | 19.4 | – |
| AGUACUCGAACGGAUACCAGCCGGACAUGAGGAUCACCCAUGUCCUACCUCUGUUCGGUUGGCCCUUGGCAGCCGUUCGUGUACA | – | 99.4 | 93.3 | – | – |
| UGGUACAUGAGGAUCACCCAUGUGCCGGAUACCAGAGAGCCGGCUCUCCCUUGGCAGCUGGCGCGACAUGAGGAUCACCCAUGUG | 38.4 | – | – | 25.2 | – |
| UAUAUAUAUAUGGAUACCAGCAGAGAAAACGUUUAUCCUAACAUGAGGAUCACCCAUGUAUGCCCUUGGCAGCUGUAUAUAUAUA | 32.4 | – | – | 24.9 | – |
| AACUAAUCACAUGAGGAUCACCCAUGUGAUACCAGCUAAUCCCAAAGCCCUUGGCAGCACCUUUGGGUCCCGGUGUGUUUGAACA | 21.9 | – | – | 9.6 | – |
| AAUAACAUGAGGAUCACCCAUGUAAAAGAUACCAGAGUGAUGAUCCUCCCUUGGCAGCUUAAUAACGCUAUCGGAAACGAUAGCG | – | 69.2 | 105 | – | – |
| UUAUGAUGUUCCGAUACCAGCCAUGUGGUUCUAACUUAACAUGAGGAUCACCCAUGUACCGGCCCUUGGCAGCGGAUGUGGAUUA | – | 11.2 | 17 | – | – |
| AUAUCAUAGAGUGAUACCAGACUACAUGAGGAUCACCCAUGUGACAUUUAAAUAUCAUUUGUCCCUUGGCAGCACAUUAAGUACA | 65.4 | – | – | 67.3 | – |
| UUAUUUAUAAUUGAUACCAGUUUAAUGGCCGCAAAUCCUGACAUGAGGAUCACCCAUGUAAGCCCUUGGCAGCGGUUAUGGGUUU | 21.1 | – | – | 21 | – |
| ACAUGAGGAUCACCCAUGUAGUGGCACGAUACCAGCUGAUCCCGUGGCCCUUGGCAGCGUCCGGUGUGGUCUGCCGGGAUGGAGC | – | 23.7 | 28.4 | – | – |
| AAUGCUGCCAAGGAUUCCUCAUGAGCAGAUACCAGCUAGGAAACUAGCCCUUGGCAGCUGCAACAUGAGGAUCACCCAUGUAAUA | 26.3 | – | – | 38.5 | – |
| AUAAUGGGUAUCGGAUUAUCAUGGAAUGAUACCAGAUACUUAGAUAUCCCUUGGCAGCAUGAGGACAUGAGGAUCACCCAUGUAU | 118 | – | – | 46.4 | – |
| UGUAUGUGAUUUGAUACCAGACCAACUGGUAAUACAUGAGGAUCACCCAUGUAGAUUUGGGUCCCUUGGCAGCAAAUCGCAUACU | – | 48 | 11.7 | – | – |
| ACCCAUAAUUGGGCGGGUGGAUUGAGUGAUACCAGUCGUAUACAUGACCCUUGGCAGCACCGACAUGAGGAUCACCCAUGUGCCA | – | 39.7 | 99.8 | – | – |
| UUUGAUAGGACAGAUACCAGCGUGUUGUUGAACAUGAGGAUCACCCAUGUAGUGAUCAAGCGCCCUUGGCAGCUGGUUUGUUAGG | – | 236 | 81.7 | – | – |
| AUCGUACCUGAUGAUACCAGCAAGUGAUCAUAACAUGAGGAUCACCCAUGUAAUCAGUGAUGCCCUUGGCAGCAUAAUCGAUACA | – | 178 | 140 | – | – |

| Sequence | apparent Kd (MS2 coat protein [1]; [3]) [nM] | apparent Kd (MS2 coat protein [1]; [4]) [nM] | apparent Kd (MS2 coat protein [1]; [5]) [nM] | apparent Kd (MS2 coat protein [1]; [6]) [nM] | further results |
| --- | --- | --- | --- | --- | --- |
| GCGAUACAUGAGGAUCACCCAUGUGCAGAUACCAGAGGUGCAUGCCUCCCUUGGCAGCUGCGACGCUCUGGCAUCUUGUGGGAUG | – | 69.1 | 71 | – | – |
| ACAUGAGGAUCACCCAUGUGCAGAACGGAUACCAGCGUCCUGGUACGCCCUUGGCAGCCGGACAUGAGGAUCACCCAUGUGUGGA | 406 | – | – | 93.1 | – |
| UGACAUUGCUCAGAUACCAGACAUGAGGAUCACCCAUGUACCAAGGUACCCGAAAGGAAUGUCCCUUGGCAGCUGAGCAAUGUCU | 21.6 | – | – | 9.93 | – |
| AGCCCUGUGCUAGAUACCAGCUACAUGAGGAUCACCCAUGUGCGUCAAGACUGACUGUGUAGCCCUUGGCAGCUACUCGCAUGUA | 23 | – | – | 12.6 | – |
| AGCGCAGGUCCUGAUACCAGAGACAUGAGGAUCACCCAUGUCCGAUGGUCCUGCCUCAGGCUCCCUUGGCAGCAGGGCUUGUGCU | 20.4 | – | – | 10.3 | – |
| CGACGAUACCUGGAUACCAGCGACAUGAGGAUCACCCAUGUAUGUGGAUCAGCCAUGAUAUGCCCUUGGCAGCCACCAAAGUCGG | 51.9 | – | – | 14.9 | – |
| UCGCAUUGCUGCGAUACCAGACAUGAGGAUCACCCAUGUACCAAGAAAACGUACAUAAAUGUCCCUUGGCAGCGCAGCAAUGCGU | 1110 | – | – | 443 | – |
| CGGUUUGUGAUGGAUACCAGCAGAGUGACUGUUUAUCCUGACAUGAGGAUCACCCAUGUGUGCCCUUGGCAGCUGUUGUGGGCUG | 80.8 | – | – | 80.4 | – |
| UAUCUUGCGGGCGCCCGCAAGGUUGCGGAUACCAGCGAGAUAAAUCGCCCUUGGCAGCCGAACAUGAGGAUCACCCAUGUCGGAC | – | 9.99 | 12.7 | – | – |
| AGGAAACAACAUGAGGAUCACCCAUGUGAUACCAGUCAAAUAAAAGACCCUUGGCAGCACACAUGACAUGAGGAUCACCCAUGUA | – | 31.9 | 77 | – | – |
| AUAAUGGGUUUCGGACUAUCAUGGAAUGAUACCAGAUACUUAGAAAUCCCUUGGCAGCAUGAGGACAUGAGGAUCACCCAUGUAU | 61.5 | – | – | 57.9 | – |
| GAUGAACUAUAUGAUACCAGACAACAUGAGGAUCACCCAUGUGUAAGUCGUCCUCUGCCUGUCCCUUGGCAGCGUAUAGUUUAUC | 84 | – | – | 47.6 | – |
| UUAUUUAUAAUGGAUACCAGUUUAAUGGCCGCAAAUCCUGACAUGAGGAUCACCCAUGUAAGCCCUUGGCAGCUGUUAUGGGUUU | 41.3 | – | – | 34.8 | – |
| AAUAACAUGAGGAUCACCCAUGUAAAAGAUACCAGAUGCAUGAUGAUCCCUUGGCAGCUUAACGCUGAUUGGAAACAAUCAGCGA | – | 39 | 37.6 | – | – |
| ACGAACGAUAGCGAUACCAGACGUACAUGAGGAUCACCCAUGUUUUGGGUAAGGUUAAUAGUCCCUUGGCAGCGCUUUAAGUUCG | 469 | – | – | 59.6 | – |
| CUCUGAGUCCGAAAGGACUCAGAGGCGGAUACCAGCGAGGUCCAUCGCCCUUGGCAGCCGAACAUGAGGAUCACCCAUGUCGGUA | – | 10.5 | 14.5 | – | – |
| UCAUGAGGAUCACCCAUGUGGCGUCUUGAUACCAGACGAGAAGUAGUCCCUUGGCAGCAAAUACAUGAGGAUCACCCAUGUAGGA | 63.7 | – | – | 38.6 | – |
| GAUUUAACAAAAGUUAGAUCAGUGGGUGAACGAGGACCGGUACGGCCGCCACUCGGACAUGAGGAUCACCCAUGUCCAUGUGAAA | – | – | – | – | apparent Kd (MS2 coat protein [2]; [7]): 17.8 nM; apparent Kd (MS2 coat protein [2]; [8]): 43.1 nM |
| CAUGGCUGUGCGGCCGCCACUGGCUCAUCCUGCAUUACAUGAGGAUCACCCAUGUUGCGGCCUCCCAGGACCGGGCAUAGCCUGA | – | – | – | – | apparent Kd (MS2 coat protein [2]; [9]): 300 nM; apparent Kd (MS2 coat protein [2]; [10]): 139 nM |
| GGAGUAGGAAACUAUUCCAAUCCUCGUGAACGAGGACCGGUACGGCCGCCACUCGAUAAAUAAAUACAUGAGGAUCACCCAUGUA | – | – | – | – | apparent Kd (MS2 coat protein [2]; [7]): 24.4 nM; apparent Kd (MS2 coat protein [2]; [8]): 50.2 nM |
| CUAGACUGUGCGGCCGCCACUGGCUCAUCCUGCAUUACAUGAGGAUCACCCAUGUUGCGGCCUCCCAGGACCGGGCAUAGUCUGC | – | – | – | – | apparent Kd (MS2 coat protein [2]; [9]): 329 nM; apparent Kd (MS2 coat protein [2]; [10]): 105 nM |
| UUAUAAGUACCGGUCCUCAGAUCCUCAUGACGAGGACCGGUACGGCCGCCACUCGAAACAUGAGGAUCACCCAUGUAAUAAUAAC | – | – | – | – | apparent Kd (MS2 coat protein [2]; [7]): 37.2 nM; apparent Kd (MS2 coat protein [2]; [8]): 18.2 nM |
